From PubChem BioAssay
TRPC4 inh = TRPC4 (mouse) channel inhibition. HEK293 TRPC4beta/mu-opioid, DAMGO-evoked Fluo4 calcium flux; active compounds read low. B-score at 10 µM. AID 2247. Q9QUQ5. 300,000 tested, 0.39% active;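 active = B-score over 3 SD under the library average, no early fluorescence shift, positive overall ratio signal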
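Assay system: HEK293 cells with stable TRPC4beta plus mu-opioid receptor expression. Dosing: single dose. Measured by: Fluo4 Ca2+ flux fluorescence. Also added: DAMGO in two steps, submaximal then maximal. Read-out: B score from integrated Fluo4 fluorescence ratio.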
TRPC4 potent = allosteric potentiators of mouse TRPC4 channel; Q9QUQ5; HEK293 TRPC4beta/mu-opioid, DAMGO EC20, Fluo-4 Ca2+ flux; active compounds read high; B-score at 10 µM; 310,000 tested, 0.42% active; AID 2227;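 active = B-score of calcium response area above 5 SD of library B-scores, with initial fluorescence ratio within 5 SD of library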
TRPC6 inh = inhibitors of mouse TRPC6 channel. 310,000 tested, 1.1% active. HEK293-TRPC6, membrane potential dye, ACh-evoked depolarization; active compounds read low. B-score at 10 µM;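 active = B-score under library mean minus 3 SD, initial fluorescence not abnormally high, positive integrated signal ratio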;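 also: B-score derived from integrated fluorescence ratio over the kinetic read; more negative B-score means stronger inhibition of depolarization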
Target sequence (Q61143 whole entry, looked up): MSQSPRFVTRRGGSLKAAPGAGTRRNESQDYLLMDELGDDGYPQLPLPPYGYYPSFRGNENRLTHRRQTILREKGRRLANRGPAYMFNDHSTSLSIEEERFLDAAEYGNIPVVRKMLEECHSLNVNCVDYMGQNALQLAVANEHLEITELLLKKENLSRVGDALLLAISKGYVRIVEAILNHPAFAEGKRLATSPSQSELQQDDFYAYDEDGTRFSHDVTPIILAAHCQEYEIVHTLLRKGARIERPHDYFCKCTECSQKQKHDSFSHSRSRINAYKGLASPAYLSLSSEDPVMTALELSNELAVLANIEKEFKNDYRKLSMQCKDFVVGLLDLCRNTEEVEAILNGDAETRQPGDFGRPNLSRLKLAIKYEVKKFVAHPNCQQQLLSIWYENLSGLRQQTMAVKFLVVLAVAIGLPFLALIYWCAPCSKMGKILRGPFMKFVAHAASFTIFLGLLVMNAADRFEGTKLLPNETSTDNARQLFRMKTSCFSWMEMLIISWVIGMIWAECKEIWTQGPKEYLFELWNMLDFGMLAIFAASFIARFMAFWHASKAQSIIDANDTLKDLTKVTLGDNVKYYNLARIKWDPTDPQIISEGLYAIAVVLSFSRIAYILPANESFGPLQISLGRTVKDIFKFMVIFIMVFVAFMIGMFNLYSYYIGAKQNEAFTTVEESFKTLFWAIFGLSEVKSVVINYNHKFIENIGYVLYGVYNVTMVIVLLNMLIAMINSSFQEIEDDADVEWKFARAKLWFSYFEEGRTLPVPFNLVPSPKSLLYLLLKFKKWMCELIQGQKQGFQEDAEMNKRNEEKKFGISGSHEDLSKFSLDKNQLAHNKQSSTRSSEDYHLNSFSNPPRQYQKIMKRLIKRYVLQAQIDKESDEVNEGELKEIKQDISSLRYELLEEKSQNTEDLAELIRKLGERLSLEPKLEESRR
TRPC4 act = activators of mouse TRPC4 channel; HEK293 TRPC4beta/mu-opioid, Fluo4 calcium fluorescence; active compounds read high; Q9QUQ5; AID 2237; 310,000 tested, 0.49% active; B-score at 10 µM;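 active = B-score above 5 SD of library B-scores, and initial fluorescence ratio not above library mean plus 5 SD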;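 also: positive B-score marks a calcium rise read as TRPC4 activation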
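Material: TRPC4beta and mu-opioid receptor HEK293 stable cells | Incubation: 45 min room-temperature Fluo4 loading, 110 s read | Detection: Kinetic Fluo4 calcium fluorescence | Measure: Integrated baseline-normalised fluorescence ratio, converted to per-well B score | Benchmarks: Low control buffer alone, high control maximal DAMGO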
TRPC6 activator = activators of mouse TRPC6 channel | Q61143 | HEK293-TRPC6 membrane potential dye fluorescence; active compounds read high | B-score at 10 µM | 310,000 tested, 0.13% active;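 active = B-score of the integrated fluorescence ratio above library mean plus 3 SD, and starting fluorescence ratio within library mean plus 5 SD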;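 also: higher score means more depolarization so channel activation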
Large screens that a line does not name were inactive. A selection: hits, their analogues and other compounds. The true share with any hit is near 2.3%.

CN1CCc2c(sc(NC(=O)c3ccc(S(=O)(=O)N4CCCC4)cc3)c2C(N)=O)C1	TRPC6 inh -6
CCN1CCN(c2ccc(S(=O)(=O)N3CCCCC3)cc2NC(=O)Cc2c(F)cccc2Cl)CC1	TRPC4 potent 11
Cc1ccccc1N(CC(=O)N/N=C/c1ccc(F)cc1)C(=O)c1ccccc1	TRPC4 act 91
Cc1c(C(=O)N2CCN(Cc3ccccc3)CC2)oc2c1C(=O)CC(C)(C)C2	none
Cc1cc(SCC#N)nc2ccccc12	TRPC4 inh -6
c1ccc(-c2ccc(-c3ccccn3)nn2)nc1	TRPC6 inh -11
CCOc1cccc(CN2CCCC(C(=O)c3cccc(C(F)(F)F)c3)C2)c1O (stereo not given)	TRPC4 inh -6
COCc1ccc(CN2CCCC(CCC(=O)NCc3cccc(OC)c3)C2)o1 (stereo not given)	none
COCc1cc(CN2CCCC(C(=O)c3cccc(C(F)(F)F)c3)C2)ccc1OC (stereo not given)	none
CCCC[C@@H]1CNCCN1CC1(c2ccccc2)CC1	none
CCOC(=O)c1cc(C)[nH]c(=O)c1C#N	TRPC4 potent 10
Cc1ccc(NC(=O)CCC(=O)Nc2nnc(C3CCCCC3)s2)cc1	none
Cn1c(N)c(Br)c(-c2ccc(F)cc2)c(C#N)c1=O	TRPC4 inh -5
CN(C)CCNc1ncnc2ccccc12	TRPC4 potent 11
Cc1ccc2oc(C(=O)N(Cc3ccccc3)C3CCS(=O)(=O)C3)c(C)c2c1 (stereo not given)	TRPC4 act 43
CCn1cc(CCC(=O)NC2CCCC2)c2ccccc21	none
CC(=O)Nc1ccc(S(=O)(=O)Nc2nc3ccc(C)cc3s2)cc1	TRPC4 inh -5
CCOCCCNS(=O)(=O)c1cc(Br)cc2c1N(C(=O)C1CC1)CC2	none
O=c1[nH]c(Cc2ccccn2)nc2scc(-c3ccccc3Cl)c12	none
Cc1ccc(NS(=O)(=O)c2ccc(OCC(=O)NCc3ccccn3)cc2)cc1	none
CC1C/C(=N/NC(=O)c2ccc(CSc3nc4ccccc4[nH]3)cc2)CC(C)(C)C1 (stereo not given)	none
COc1ccc(CNCc2cc3c(cc2[N+](=O)[O-])OCO3)cc1	TRPC6 inh -5.3
CC1C(=O)N2CCCc3cc(NC(=O)C4CC4)cc1c32 (stereo not given)	none
CC1=NOC(=O)/C1=C/c1ccc(N(C)C)cc1	none
C[C@H]1CCC[C@@]2(O[C@H](CCO)C[C@H](O)[C@H]2O)O1	none
CCCCCCCc1nc2sc3c(c2c(=O)n1N)CC(C)(C)OC3	none
O=C(CN(C(=O)CCC(=O)Nc1nccs1)c1ccc2c(c1)OCO2)NCc1ccccc1	none
O=C(c1c(O)c2ccccc2oc1=O)C1CCCCC1	none
CCc1ccccc1NC(=O)NNS(=O)(=O)c1cc(C)ccc1C	none
Cc1cc(C)c2nc(N(CCN(C)C)C(=O)c3ccc(S(=O)(=O)N(C)CC4CCCO4)cc3)sc2c1 (stereo not given)	none
O=C(COC(=O)/C=C/c1ccco1)Nc1ccc(F)cc1Cl	none
Cc1ccccc1OCCNc1cc(N2CCNCC2)ccc1[N+](=O)[O-]	TRPC4 potent 14, TRPC6 inh -7.94
CCOC(=O)c1[nH]c2ccc(F)cc2c1NC(=O)CN1CCc2cc(OC)c(OC)cc2C1	none
Cc1ccc(C)c2nc3sc(C(=O)O)cc3cc12	TRPC4 inh -7
O=C(Cc1ccccc1)Nc1ccccc1Sc1ccccc1	TRPC4 inh -6
CCOc1cc(CNCCCN2CCOCC2)cc(Cl)c1OCC(=O)NC(C)(C)C	none
Cc1ccc(C(=O)Cn2c(C(=O)/C=C/c3ccccc3)nc3ccccc32)cc1	none
COc1ccc(C)cc1S(=O)(=O)Nc1ccc(F)c(Cl)c1	TRPC4 potent 10
CN1C(=O)C2(C(C#N)=C(N)Oc3c2oc(CO)cc3=O)c2ccccc21 (stereo not given)	none
CCOP(=O)(c1ccccc1)c1nc(-c2ccccc2Cl)oc1N1CCCCC1 (stereo not given)	TRPC4 potent 17
O=C(NC(c1ccccc1)c1cc(Cl)c2cccnc2c1O)c1cccnc1 (stereo not given)	TRPC6 inh -5.85
CCOCCCNc1c2c(nc3cc(-c4ccc(F)cc4)nn13)CCC2	none
OCCNCc1cc(Br)ccc1OCc1ccc(Cl)cc1Cl	TRPC4 inh -8
COc1ccc(CC(=O)Nc2cccc(/C(C)=N/NC(=O)C3(C)CC3(Br)Br)c2)cc1 (stereo not given)	none
N#CC(C#N)=C(Nc1ccc(F)cc1)SCc1cccc(Br)c1	none
CCC(C(=O)NC1CC(C)(C)NC(C)(C)C1)c1ccccc1 (stereo not given)	none
O=C(COC(=O)c1ccccn1)Nc1nc(-c2ccccc2)cs1	TRPC4 inh -6
Cc1ccc2nc3c(c(N)c2c1)CCN3c1ccccc1	none
Nc1cc(N2CCCCC2)c([N+](=O)[O-])cc1Cl	TRPC4 inh -6
CCN1CCN(C2=NC(=O)/C(=C/c3ccc(C)o3)S2)CC1	TRPC4 potent 14
O=Cc1cc(N=Nc2cccc(C(=O)O)c2)ccc1O	none
Oc1ccccc1N1CCN(c2ccc3ccccc3n2)CC1	none
OC[C@@H](O)C1OC2NC(=S)OC2C1O (stereo not given in full)	none
COc1ccccc1C(=O)Nc1c(C(=O)N2CCN(C)CC2)oc2ccccc12	none
Cc1c(Cl)c(C(=O)Nc2nc3ccccc3n2CCN2CCCCC2)nn1C	TRPC6 inh -8.2
Nc1c2c(nc3sc4c(c13)CCCCC4)CCCCC2	TRPC4 inh -5
CCn1cc(CN2CCN(Cc3ccccc3)C(CCO)C2)c2ccccc21 (stereo not given)	TRPC4 act 58
CC1CCN(C(=O)CCNS(=O)(=O)c2ccc3c(c2)oc(=O)n3C)CC1	none
CCOc1cccc(CNCCO)c1OCc1ccc(Cl)cc1	TRPC4 inh -7
O=C(c1ccc(CN2CCOCC2)cc1)N1CCN(c2ccccc2)CC1	TRPC4 inh -6
CCN1CCN(c2ncnc3sc(C)c(-c4ccccc4)c23)CC1	TRPC4 act 86
OC(CNCc1ccc(Cl)cc1)COc1ccccc1 (stereo not given)	none
CN1CCCC(OC(=O)c2cc(Cl)cc(Cl)c2)C1 (stereo not given)	TRPC4 act 193
O=C(O)CN1C(c2ccccc2O)Nc2ccc(Br)cc2C1c1ccccc1 (stereo not given)	TRPC4 inh -5
CCOC(=O)C1(Cc2cccc(OC)c2)CCN(Cc2cccc(O)c2)CC1	TRPC4 inh -8
